Activity calls are given as the source filed them. No cut-off for these calls is given here.
Experiments:
[1] = test system: SF-295; test: Growth inhibition of human SF-295 cells measured after 48 hrs by sulforhodamine B assay; type: functional
In short: (§1)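 JFCR39 panel lines were grown in RPMI 1640 with 5% FBS, penicillin and streptomycin at 37 °C in 5% CO2. After 48 h of drug exposure, total cellular protein was measured by sulforhodamine B staining. GI50 was calculated by a previously described method.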

[2] = test system: MKN-45; test: Growth inhibition of human MKN-45 cells measured after 48 hrs by sulforhodamine B assay; type: functional; in short: as §1
[3] = test system: KM12; test: Growth inhibition of human KM12 cells measured after 48 hrs by sulforhodamine B assay; type: functional; in short: as §1
[4] = test system: A549; test: Inhibition of AKT phosphorylation at S473 residue in human A549 cells at 0.5 uM measured after 5 mins by Western blotting analysis; type: cell-based
[5] = test system: OVCAR-3; test: Growth inhibition of human OVCAR-3 cells measured after 48 hrs by sulforhodamine B assay; type: functional; in short: as §1
[6] = test system: ACHN; test: Growth inhibition of human ACHN cells measured after 48 hrs by sulforhodamine B assay; type: functional; in short: as §1
[7] = test system: MKN-28; test: Growth inhibition of human MKN-28 cells measured after 48 hrs by sulforhodamine B assay; type: functional; in short: as §1
[8] = test system: PC-3; test: Antitumor activity against human PC-3 cells xenografted in nude mouse assessed as inhibition of tumor growth at 400 mg/kg, po administered on day 0 to 13 except for day 3 and 10 measured after 14 days; type: functional, organism-based; conditions: time 14.0 day
In short: (§2)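 Female BALB/c-background nude mice were implanted s.c. with 3 × 3 × 3 mm tumor fragments. At 100–300 mm3 tumor volume (day 0), groups of five were randomized and dosed orally at 400 mg/kg on days 0–13, skipping days 3 and 10. Caliper volume was (L×W2)/2, relative to day 0 (RTV). T/C% on day 14 = 100 × mean treated RTV / mean control RTV.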

[9] = test system: U-251; test: Growth inhibition of human U-251 cells measured after 48 hrs by sulforhodamine B assay; type: functional; in short: as §1
[10] = Toxicity in nude mouse xenografted with human A549 cells assessed as change in body weight at 400 mg/kg, po administered on day 0 to 13 except for day 3 and 10 measured after 28 days (reference value: 17 %); type: organism-based; conditions: in vivo, 672 h, time 28 day
[11] = test system: NCI-H460; test: Growth inhibition of human NCI-H460 cells measured after 48 hrs by sulforhodamine B assay; type: functional; in short: as §1
[12] = test system: A549; test: Downregulation of cyclin D1 expression in human A549 cells at 0.5 uM measured after 30 mins by Western blotting analysis; type: functional, cell-based
In short: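 A549 cells were lysed in Tris-HCl pH 7.4 buffer with NaF, pyrophosphate, Na3VO4, EDTA, aprotinin, PMSF, 0.5% NP-40 and 0.1% SDS. Lysates were run on SDS-PAGE and blotted to PVDF. Blots were probed with rabbit anti-cyclin D1 polyclonal (1:200), then HRP anti-rabbit IgG, and detected by ECL chemiluminescence.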

[13] = test system: OVCAR-3; test: Induction of apoptosis in human OVCAR-3 cells assessed as increase in chromatin condensation at 10 uM measured after 48 hrs by Hoechst 33342 staining based fluorescence microscopic analysis; type: functional, cell-based
In short: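 OVCAR3 cells grown 24 h in RPMI 1640 with 5% FBS, then 48 h with or without 10 μM compound; fixed in 1% glutaraldehyde in PBS at 4 °C for 24 h, stained with 167 μM Hoechst 33342, apoptotic cells scored by fluorescence microscopy.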

[14] = test system: MEF; test: Inhibition of PI3K in platelet-derived growth factor induced mouse MEF cells assessed as reduction in PIP3 formation at 1 uM preincubated with compound for 15 mins followed by induction by immunoprecipitation based liquid scintillation spectroscopic analysis; type: cell-based
In short: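 Murine embryonic fibroblasts labelled 4 h at 37 °C in phosphate-free DMEM with 25 mM HEPES pH 7.4 and [32P]orthophosphate (0.1 mCi/mL); 1 μM compound for 15 min before PDGF (10 ng/mL) stimulation; PIP3 formation measured.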

[15] = Growth inhibition of human HBC4 cells measured after 48 hrs by sulforhodamine B assay; type: functional; in short: as §1
[16] = test system: MEF; test: Inhibition of PI3K in platelet-derived growth factor induced mouse MEF cells assessed as reduction in membrane ruffling at 1 uM preincubated with compound for 15 mins followed by induction by immunoprecipitation based liquid scintillation spectroscopic analysis; type: cell-based
In short: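 Murine embryonic fibroblasts treated with or without 1 μM compound for 15 min, stimulated with PDGF (10 ng/mL) for 5 min, fixed in 3% formaldehyde 30 min at room temperature, permeabilized with 0.1% Triton X-100, F-actin stained with TRITC-phalloidin (0.1 μg/mL), viewed by fluorescence microscopy.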

[17] = test system: SK-OV-3; test: Growth inhibition of human SK-OV-3 cells measured after 48 hrs by sulforhodamine B assay; type: functional; in short: as §1
[18] = test system: WiDr; test: Antitumor activity against human WiDr cells xenografted in nude mouse assessed as inhibition of tumor growth at 400 mg/kg, po administered on day 0 to 13 except for day 3 and 10 measured after 14 days; type: functional, organism-based; conditions: time 14.0 day; in short: as §2
[19] = Growth inhibition of human HBC5 cells measured after 48 hrs by sulforhodamine B assay; type: functional; in short: as §1
[20] = test system: HT-29; test: Growth inhibition of human HT-29 cells measured after 48 hrs by sulforhodamine B assay; type: functional; in short: as §1
[21] = Toxicity in nude mouse xenografted with human WiDr cells assessed as change in body weight at 400 mg/kg, po administered on day 0 to 13 except for day 3 and 10 measured after 28 days (reference value: 17 %); type: organism-based; conditions: in vivo, 672 h, time 28 day
[22] = molecular target: Tuberin (Homo sapiens) (UniProt P49815); test: Inhibition of TSC-2 phosphorylation at ser-1462 residue in human A549 cells measured after 3 hrs by immunoblotting analysis; type: cell-based; conditions: dose <= 2.0 µM
Chain of Tuberin (Homo sapiens) (P49815 whole entry): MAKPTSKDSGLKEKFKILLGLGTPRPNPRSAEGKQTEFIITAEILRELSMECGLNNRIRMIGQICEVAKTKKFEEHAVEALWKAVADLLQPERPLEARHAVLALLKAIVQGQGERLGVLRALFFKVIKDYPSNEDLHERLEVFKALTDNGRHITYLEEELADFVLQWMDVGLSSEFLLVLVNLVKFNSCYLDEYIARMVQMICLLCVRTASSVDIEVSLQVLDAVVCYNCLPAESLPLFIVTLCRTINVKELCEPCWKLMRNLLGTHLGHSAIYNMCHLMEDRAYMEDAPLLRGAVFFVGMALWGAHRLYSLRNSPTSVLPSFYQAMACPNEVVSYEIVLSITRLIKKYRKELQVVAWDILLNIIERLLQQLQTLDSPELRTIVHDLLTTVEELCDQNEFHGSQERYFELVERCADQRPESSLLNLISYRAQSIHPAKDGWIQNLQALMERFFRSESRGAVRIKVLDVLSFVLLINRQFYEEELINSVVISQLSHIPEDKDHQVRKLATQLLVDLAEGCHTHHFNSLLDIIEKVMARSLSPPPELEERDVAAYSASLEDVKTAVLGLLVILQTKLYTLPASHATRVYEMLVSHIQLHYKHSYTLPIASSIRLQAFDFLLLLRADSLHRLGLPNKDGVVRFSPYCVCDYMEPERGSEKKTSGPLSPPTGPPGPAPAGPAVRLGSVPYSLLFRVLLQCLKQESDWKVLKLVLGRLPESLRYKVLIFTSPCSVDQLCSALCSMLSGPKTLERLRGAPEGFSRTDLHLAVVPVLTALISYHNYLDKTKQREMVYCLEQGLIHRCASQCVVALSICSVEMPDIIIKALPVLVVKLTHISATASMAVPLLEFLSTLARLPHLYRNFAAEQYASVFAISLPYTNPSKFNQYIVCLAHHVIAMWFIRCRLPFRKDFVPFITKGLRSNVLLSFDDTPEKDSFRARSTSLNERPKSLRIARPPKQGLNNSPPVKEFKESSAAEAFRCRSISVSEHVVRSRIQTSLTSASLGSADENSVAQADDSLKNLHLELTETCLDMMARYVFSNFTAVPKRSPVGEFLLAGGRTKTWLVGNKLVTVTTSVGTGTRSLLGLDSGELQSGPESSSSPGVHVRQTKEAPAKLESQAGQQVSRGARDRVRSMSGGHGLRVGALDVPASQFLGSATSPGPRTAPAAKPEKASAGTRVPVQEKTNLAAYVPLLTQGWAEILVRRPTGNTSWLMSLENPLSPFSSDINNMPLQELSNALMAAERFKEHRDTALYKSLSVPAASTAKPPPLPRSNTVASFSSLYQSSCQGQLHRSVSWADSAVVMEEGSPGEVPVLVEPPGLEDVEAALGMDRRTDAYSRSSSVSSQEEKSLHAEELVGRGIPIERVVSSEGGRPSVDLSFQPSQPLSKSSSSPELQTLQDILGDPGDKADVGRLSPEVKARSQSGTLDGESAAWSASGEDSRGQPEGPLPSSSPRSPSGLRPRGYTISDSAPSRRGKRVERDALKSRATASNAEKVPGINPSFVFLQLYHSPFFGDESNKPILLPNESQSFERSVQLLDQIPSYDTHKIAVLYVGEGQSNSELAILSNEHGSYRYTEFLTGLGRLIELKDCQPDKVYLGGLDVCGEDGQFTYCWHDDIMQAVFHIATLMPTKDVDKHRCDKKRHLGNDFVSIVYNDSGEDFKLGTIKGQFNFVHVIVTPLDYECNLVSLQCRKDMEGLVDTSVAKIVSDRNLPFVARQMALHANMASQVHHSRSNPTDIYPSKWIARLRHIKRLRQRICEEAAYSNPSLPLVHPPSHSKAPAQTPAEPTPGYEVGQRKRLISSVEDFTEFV
In short: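 A549 cells treated over 0 to 2.0 μM; lysed in 10 mM Tris–HCl pH 7.4, 50 mM NaCl, NaF, pyrophosphate, vanadate, EDTA, protease inhibitors, 0.5% NP-40, 0.1% SDS; proteins resolved by SDS-PAGE, blotted to PVDF, probed with phospho-specific antibodies, HRP secondary, ECL detection.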

[23] = test system: MKN-74; test: Growth inhibition of human MKN74 cells measured after 48 hrs by sulforhodamine B assay; type: functional; in short: as §1
[24] = molecular target: Dual specificity mitogen-activated protein kinase kinase 1 (Homo sapiens) (UniProt Q02750); test: Inhibition of MEK1 phosphorylation at Ser-217/221 residues in human A549 cells measured after 3 hrs by immunoblotting analysis; conditions: dose <= 2.0 µM
Chain of Dual specificity mitogen-activated protein kinase kinase 1 (Homo sapiens) (Q02750 whole entry): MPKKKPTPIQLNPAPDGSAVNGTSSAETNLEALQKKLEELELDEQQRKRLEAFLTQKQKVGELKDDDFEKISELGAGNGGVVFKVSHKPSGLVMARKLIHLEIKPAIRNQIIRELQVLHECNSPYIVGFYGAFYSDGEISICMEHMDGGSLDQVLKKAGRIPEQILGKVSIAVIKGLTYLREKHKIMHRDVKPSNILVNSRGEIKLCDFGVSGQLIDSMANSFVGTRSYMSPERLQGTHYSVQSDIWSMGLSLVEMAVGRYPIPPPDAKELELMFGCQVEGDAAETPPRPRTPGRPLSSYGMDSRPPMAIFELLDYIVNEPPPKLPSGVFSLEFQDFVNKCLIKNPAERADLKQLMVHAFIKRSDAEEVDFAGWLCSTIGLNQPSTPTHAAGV

[25] = test system: MDA-MB-231; test: Growth inhibition of human MDA-MB-231 cells measured after 48 hrs by sulforhodamine B assay; type: functional; in short: as §1
[26] = test system: RXF 631; test: Growth inhibition of human RXF 631 cells measured after 48 hrs by sulforhodamine B assay; type: functional; in short: as §1
[27] = test system: SNB-78; test: Growth inhibition of human SNB-78 cells measured after 48 hrs by sulforhodamine B assay; type: functional; in short: as §1
[28] = Residual PI3K activity in human A549 cell lysate at 1 uM preincubated with compound for 5 mins followed by [gamma-32p]-ATP addition measured after 20 mins by immunoprecipitation based liquid scintillation spectroscopic analysis relative to control; conditions: A549, 25 min
[29] = molecular target: Glycogen synthase kinase-3 beta (Homo sapiens) (UniProt P49841); test: Inhibition of GSK-3beta phosphorylation at Ser9 residue in human A549 cells at 0.5 uM measured after 30 mins by Western blotting analysis; type: cell-based
Chain of Glycogen synthase kinase-3 beta (Homo sapiens) (P49841 whole entry, looked up): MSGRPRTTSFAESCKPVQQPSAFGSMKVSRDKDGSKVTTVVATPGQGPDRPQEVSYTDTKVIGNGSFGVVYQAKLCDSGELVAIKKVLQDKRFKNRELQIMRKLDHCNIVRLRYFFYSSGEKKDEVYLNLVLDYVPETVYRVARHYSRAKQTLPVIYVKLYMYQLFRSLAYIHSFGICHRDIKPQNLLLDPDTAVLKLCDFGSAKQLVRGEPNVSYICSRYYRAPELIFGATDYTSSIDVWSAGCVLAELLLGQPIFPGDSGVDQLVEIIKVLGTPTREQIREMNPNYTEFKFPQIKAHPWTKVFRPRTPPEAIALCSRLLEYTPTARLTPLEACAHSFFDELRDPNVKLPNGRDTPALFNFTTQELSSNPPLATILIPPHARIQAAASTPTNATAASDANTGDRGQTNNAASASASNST

GI50 [2]: 288 nM | GI50 [5]: 91.2 nM | GI50 [6]: 407 nM | GI50 [7]: 1350 nM | GI50 [9]: 1100 nM | GI50 [11]: 468 nM | GI50 [17]: 331 nM | GI50 [20]: 447 nM | inhibition [22]: Dose-Dependent Effect | GI50 [23]: 617 nM | inhibition [24]: inactive | GI50 [25]: 562 nM | inhibition [29]: Active
SMILES: FC(F)c1nc2ccccc2n1-c1nc(N2CCOCC2)nc(N2CCOCC2)n1 [ZSTK-474]
GI50 [1]: 186 nM | GI50 [3]: 1660 nM | inhibition [4]: Active | Activity [8]: Active | Activity [10]: 0% | Activity [12]: Active | Activity [13]: Active | inhibition [14]: Active | GI50 [15]: 240 nM | inhibition [16]: Active | Activity [18]: Active | GI50 [19]: 28.2 nM | Activity [21]: 3% | GI50 [26]: 724 nM | GI50 [27]: 55 nM | level, % of control at 1 µM [28]: 4.7%

— ChEMBL document CHEMBL5661968, “Antitumor activity of ZSTK474, a new phosphatidylinositol 3-kinase inhibitor” (J Natl Cancer Inst, 2006)
